Data published in paper PMC4110683 (Chemistry and physics of lipids, 2013).
Values after ≈ are worked out from the molar mass of the structure shown. Like-named read-outs stand apart in the source and are kept apart here.

How the values were obtained:
[1] = system: housefly; conditions: in words, ref de Renobales et al., 1986; cited from earlier work
[2] = system: L. donovani promastigotes; conditions: read-out: IC50 L. donovani promastigotes; ref Carballeira et al., 2012; cited from earlier work
[3] = system: caspase-3; assay: Caspase-3 activation in SH-SY5Y cells; format: cell-based, human; conditions: 40 μM, 48h, in words
[4] = target: T1, PfFabZ (Plasmodium falciparum, UniProt Q965D7); assay: Inhibition of PfFabZ; format: biochemical
T1 sequence (Q965D7 19-230): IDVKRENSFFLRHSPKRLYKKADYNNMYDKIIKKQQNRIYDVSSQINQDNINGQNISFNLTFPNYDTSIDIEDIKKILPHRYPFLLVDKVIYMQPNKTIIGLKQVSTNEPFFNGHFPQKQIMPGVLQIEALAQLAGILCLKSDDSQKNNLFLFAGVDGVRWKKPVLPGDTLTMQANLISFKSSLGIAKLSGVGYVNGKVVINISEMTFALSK

[5] = system: human SH-SY5Y neuroblastoma cell line; assay: Cytotoxicity to SH-SY5Y neuroblastoma cells; format: cell-based; conditions: 120 h, read-out: IC50 SH-SY5Y neuroblastoma cell line
Summary of the method: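 Human SH-SY5Y neuroblastoma cells were first differentiated with 15 μM all-trans retinoic acid for 5 d. Test compound was then added to the culture medium, and activity was read by sulforhodamine B (SRB) assay.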

[6] = system: mouse leukaemic monocyte macrophage cell line (RAW 264.7); assay: Cytotoxicity to RAW 264.7 cells; format: cell-based; conditions: RAW264.7, read-out: IC50 RAW 264.7
[7] = system: InhA, the enoyl-ACP reductase; conditions: in words; ref Morbidoni et al., 2006; cited from earlier work
[8] = system: human colon adenocarcinoma grade II cell line (HT29); assay: Cytotoxicity to HT29 cells; format: cell-based; conditions: HT-29, read-out: IC50 HT29
[9] = target: PfFabG (Plasmodium falciparum, UniProt Q8I2S7); assay: biochemical
[10] = system: Mycobacterium tuberculosis H37Rv; conditions: ref Morbidoni et al., 2006; cited from earlier work
[11] = target: T2, hTopIB (Homo sapiens, UniProt P11387); conditions: read-out: hTopIB EC50; relaxation activity; ref Carballeira et al., 2012; cited from earlier work
T2 sequence (P11387 1-765): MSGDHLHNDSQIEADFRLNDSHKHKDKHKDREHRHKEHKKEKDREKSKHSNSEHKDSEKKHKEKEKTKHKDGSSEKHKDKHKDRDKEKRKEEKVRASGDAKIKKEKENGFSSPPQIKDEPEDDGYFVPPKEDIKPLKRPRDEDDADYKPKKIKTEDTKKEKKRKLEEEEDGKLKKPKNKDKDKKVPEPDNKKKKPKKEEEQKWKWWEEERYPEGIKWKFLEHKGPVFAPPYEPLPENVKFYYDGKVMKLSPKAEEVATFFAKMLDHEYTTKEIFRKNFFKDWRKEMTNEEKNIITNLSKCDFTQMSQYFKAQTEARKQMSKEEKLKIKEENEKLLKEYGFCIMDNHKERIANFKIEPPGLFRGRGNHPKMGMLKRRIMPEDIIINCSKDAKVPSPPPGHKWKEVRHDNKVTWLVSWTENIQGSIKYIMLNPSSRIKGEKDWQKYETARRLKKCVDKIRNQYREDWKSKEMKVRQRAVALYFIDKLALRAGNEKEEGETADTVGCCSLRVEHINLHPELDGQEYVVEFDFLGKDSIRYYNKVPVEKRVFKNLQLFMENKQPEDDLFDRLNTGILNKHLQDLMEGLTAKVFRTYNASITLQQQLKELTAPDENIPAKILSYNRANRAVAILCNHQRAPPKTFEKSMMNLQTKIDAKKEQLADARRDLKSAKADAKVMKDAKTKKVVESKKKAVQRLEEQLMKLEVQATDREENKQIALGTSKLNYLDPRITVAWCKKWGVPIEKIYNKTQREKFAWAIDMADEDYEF

[12] = system: P. falciparum K1; assay: Toxicity to P. falciparum K1 strain; format: cell-based, Plasmodium falciparum
[13] = system: human SH-SY5Y neuroblastoma cells; assay: LDH release in SH-SY5Y cells; format: cell-based; conditions: 40 μM, 48h, in words
[14] = system: LdTopIB; conditions: read-out: LdTopIB EC50; relaxation activity; ref Carballeira et al., 2012; cited from earlier work
[15] = system: BALB/c murine macrophages; conditions: read-out: Murine macrophages BALB/c IC50; ref Carballeira et al., 2012; cited from earlier work
[16] = target: T3, PfFabI (Plasmodium falciparum, UniProt Q9BH77); assay: Inhibition of PfFabI; format: biochemical
T3 sequence (Q9BH77 22-432): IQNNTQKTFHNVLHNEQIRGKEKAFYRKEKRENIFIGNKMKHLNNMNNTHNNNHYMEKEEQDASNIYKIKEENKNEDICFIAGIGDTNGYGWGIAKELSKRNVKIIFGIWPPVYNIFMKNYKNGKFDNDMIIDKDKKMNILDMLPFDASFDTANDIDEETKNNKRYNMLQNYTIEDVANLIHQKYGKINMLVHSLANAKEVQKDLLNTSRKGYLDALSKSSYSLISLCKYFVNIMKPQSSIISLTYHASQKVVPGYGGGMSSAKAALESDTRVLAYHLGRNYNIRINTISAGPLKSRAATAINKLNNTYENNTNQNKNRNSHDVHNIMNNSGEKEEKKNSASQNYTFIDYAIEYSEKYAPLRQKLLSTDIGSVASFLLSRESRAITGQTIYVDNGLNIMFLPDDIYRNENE

[17] = system: M. smegmatis mc^2 155; conditions: ref Morbidoni et al., 2006; cited from earlier work

SMILES: CCCCCCCCCCCCCCCC#CC(=O)O [2-ODA, 2-octadecynoic acid]
- In vivo incorporation of [1-14C]acetate into fatty acids and hydrocarbons [1]: inhibited
- IC50 [2]: 11 µM
- Caspase-3 activation [3]: did not produce any significant caspase-3 activation
- IC50 [4]: 1 µM
- IC50 [5]: 26 ± 2 µM
- IC50 [6]: 45.5 ± 3.4 µM
- Inhibition of InhA [7]: able to inhibit
- IC50 [8]: 101.1 ± 0.9 µM
- IC50 [9]: 2.9 µM
- MIC against Mycobacterium tuberculosis H37Rv [10]: 20 to 25 µM
- EC50 [11]: 34.8 ± 2.3 µM
- IC50 ([12]; Plasmodium falciparum, K1, read-out: IC50 P. falciparum K1, Carballeira and Tasdemir, unpublished data): 20 µM
- IC50 ([12]; read-out: IC50 P. falciparum K1, Carballeira and Tasdemir, unpublished data): 21.7 µM
- LDH release [13]: significant LDH release
- EC50 [14]: 5.3 ± 0.7 µM
- IC50 [15]: > 100 µM
- IC50 [16]: 1.1 µM
- MIC against M. smegmatis mc^2 155 [17]: 4 µM (≈ 1.12 µg/mL)
